Reference: ChEMBL document CHEMBL1126595, “Studies directed toward the design of orally active renin inhibitors. 2. Development of the efficacious, bioavailable renin inhibitor (2S)-2-benzyl-3- [[(1-methylpiperazin-4-yl)sulfonyl]propionyl]-3-thiazol-4-yl-L-alanine amide of (2S,3R,4S)-2-amino-1-cyclohexyl-3,4-dihydroxy-6-methylheptane …” (J Med Chem, 1993)
Values after ≈ are worked out from the molar mass of the structure shown. Blank lines part the entries; values can stand above or below the compound they belong to.

Experiments:
[1] = Bioavailability in the portal circulation after 30 minutes was determined after intraduodenal dose of 10 mg/kg in rat by HPLC method; format: ADME, organism-based; conditions: plasma (portal circulation), read-out: Plasma level
Outline: (§1)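 Screening model in anesthetized rats given 10 mg/kg intraduodenally. Formulation was ethanol stock with 110 mol % HCl, diluted with aqueous hydroxypropyl methylcellulose to 25% ethanol. Systemic and portal blood drawn at 10 and 30 min in the same animals. Drug level (ng/mL) measured by HPLC or renin inhibition assay. Mean ± SEM, n = 3 unless noted.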

Renin [2] = target: T1, Renin (Homo sapiens, UniProt P00797); assay: Inhibitory concentration against human plasma renin at pH 7.4; format: cell-free
T1 sequence (P00797 whole entry): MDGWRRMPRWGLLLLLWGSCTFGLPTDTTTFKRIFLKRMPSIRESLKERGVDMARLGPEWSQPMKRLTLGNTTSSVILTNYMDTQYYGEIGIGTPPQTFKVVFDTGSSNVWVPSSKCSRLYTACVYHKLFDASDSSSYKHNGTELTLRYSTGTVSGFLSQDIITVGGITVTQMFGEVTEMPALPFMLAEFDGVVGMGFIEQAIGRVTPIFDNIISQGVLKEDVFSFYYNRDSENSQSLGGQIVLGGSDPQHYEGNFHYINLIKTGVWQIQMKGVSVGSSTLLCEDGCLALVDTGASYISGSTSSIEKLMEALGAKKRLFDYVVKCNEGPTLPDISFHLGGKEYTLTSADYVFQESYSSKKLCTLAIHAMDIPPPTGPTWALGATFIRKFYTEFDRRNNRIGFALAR

[3] = Partition coefficient in octanol/water phase at pH 7.4; format: physicochemical
Outline: (§2)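 log P measured by octanol/water partition at pH 7.4.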

[4] = Bioavailability in the portal circulation after 10 minutes was determined after intraduodenal dose of 10 mg/kg in rat by HPLC method; format: ADME, organism-based; conditions: plasma (portal circulation), read-out: Plasma level; outline: as §1
[5] = Bioavailability in the systemic circulation after 30 minutes was determined after intraduodenal dose of 10 mg/kg in rat by HPLC method; format: ADME, organism-based; conditions: plasma (systemic circulation), read-out: Plasma level; outline: as §1
[6] = Bioavailability in the systemic circulation after 10 minutes was determined after intraduodenal dose of 10 mg/kg in rat by HPLC method; format: ADME, organism-based; conditions: plasma (systemic circulation), read-out: Plasma level; outline: as §1
[7] = Partition coefficient in the octanol/water phase at pH 7.4; format: physicochemical; outline: as §2
[8] = Peak concentration was determined in systemic circulation after intraduodenal dose of 10 mg/kg in monkey; format: ADME, organism-based; parameters: dose 10 mg/kg, route intraduodenal; conditions: simiiformes, in vivo, read-out: Activity
Outline: (§3)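 Anesthetized, salt-depleted cynomolgus monkeys dosed intraduodenally at 10 mg/kg in HCl salt/ethanol–hydroxypropyl methylcellulose vehicle (25% ethanol). Systemic and portal plasma drug levels measured by renin inhibition assay. AUC in ng h/mL. Bioavailability compared against an iv dose of 0.3 mg/kg or 1.0 mg/kg, the latter taken from earlier work. Mean ± SEM.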

[9] = Hypotension peak is percentage change from predose baseline pressure observed after intraduodenal dose of 10 mg/kg in monkey; format: ADME, organism-based; parameters: dose 10 mg/kg, route intraduodenal; conditions: simiiformes, in vivo, other
Outline: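 Anesthetized, salt-depleted cynomolgus monkeys given 10 mg/kg intraduodenally. Mean arterial pressure followed for up to 5 h. Peak fall expressed as % change from predose baseline. Difference from baseline significant if P < 0.05. Mean ± SEM.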

[10] = Integrated area under the plasma drug level-time curve was determined in portal circulation after intraduodenal dose of 10 mg/kg in monkey; format: ADME, organism-based; parameters: dose 10 mg/kg, route intraduodenal; conditions: simiiformes; outline: as §3
[11] = Integrated area under the plasma drug level-time curve was determined in systemic circulation after intraduodenal dose of 10 mg/kg in monkey; format: ADME, organism-based; parameters: dose 10 mg/kg, route intraduodenal; conditions: simiiformes; outline: as §3
[12] = Peak concentration was determined in portal circulation after intraduodenal dose of 10 mg/kg in monkey; format: ADME, organism-based; parameters: dose 10 mg/kg, route intraduodenal; conditions: simiiformes, in vivo, read-out: Activity; outline: as §3
[13] = Bioavailability was determined after intraduodenal dose of 10 mg/kg in monkey (compared to 0.3 mg/kg intravenous dose); format: ADME, organism-based; conditions: simiiformes, in vivo, read-out: Bioavailabiility; outline: as §3
[14] = Bioavailability was determined after intraduodenal dose of 10 mg/kg in rat, determined by renin inhibition assay; format: ADME, organism-based; conditions: in vivo, read-out: Bioavailabiility
Outline: (§4)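 Intraduodenal 10 mg/kg to anesthetized rats or ferrets. Compound dissolved in ethanol with 110 mol % HCl, then diluted in aqueous hydroxypropyl methylcellulose to 25% ethanol (10 mg/mL). Plasma sampled id rat 15, 30, 60, 120 min; id ferret 5, 15, 30, 60, 120, 180 min. Drug measured by renin inhibition assay or HPLC. AUC in ng h/mL. Bioavailability is relative to iv 1.0 mg/kg (rat) or 0.3 mg/kg (ferret).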

Renin [15] = target: T2, Renin (Rattus norvegicus, UniProt P08424); assay: In vitro inhibitory concentration against rat plasma renin at pH 7.4; format: cell-free
T2 sequence (P08424 whole entry): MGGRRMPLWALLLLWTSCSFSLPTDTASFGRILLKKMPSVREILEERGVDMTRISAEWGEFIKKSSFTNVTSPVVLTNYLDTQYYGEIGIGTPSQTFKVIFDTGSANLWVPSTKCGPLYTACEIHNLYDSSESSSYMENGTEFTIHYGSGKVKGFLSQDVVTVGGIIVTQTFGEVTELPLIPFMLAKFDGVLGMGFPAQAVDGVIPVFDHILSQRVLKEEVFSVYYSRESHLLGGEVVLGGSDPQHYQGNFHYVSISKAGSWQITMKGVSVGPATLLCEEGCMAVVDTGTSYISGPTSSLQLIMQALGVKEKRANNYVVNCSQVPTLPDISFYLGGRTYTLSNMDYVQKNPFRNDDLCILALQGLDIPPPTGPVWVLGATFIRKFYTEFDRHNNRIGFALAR

[16] = Integrated area under the plasma drug level-time curve was determined in systemic circulation after intraduodenal dose of 10 mg/kg in monkey determined by renin inhibition assay; format: ADME, organism-based; parameters: dose 10 mg/kg, route intraduodenal; conditions: simiiformes; outline: as §3
[17] = Bioavailability in the portal circulation after 10 minutes was determined after intraduodenal dose of 10 mg/kg in rat by renin inhibition assay; format: ADME, organism-based; conditions: plasma (portal circulation), read-out: Plasma level; outline: as §1
[18] = Peak concentration was determined in systemic circulation after intraduodenal dose of 10 mg/kg in rat, determined by renin inhibition assay; format: ADME, organism-based; parameters: dose 10 mg/kg, route intraduodenal; conditions: in vivo, read-out: Activity; outline: as §4
[19] = Bioavailability in the systemic circulation after 10 minutes was determined after intraduodenal dose of 10 mg/kg in rat by renin inhibition assay; format: ADME, organism-based; conditions: plasma (systemic circulation), read-out: Plasma level; outline: as §1
[20] = Solubility at pH 7.4; format: physicochemical; conditions: buffer
[21] = Bioavailability was determined after intraduodenal dose of 10 mg/kg in ferret, determined by renin inhibition assay; format: ADME, organism-based, Mustela putorius furo; conditions: in vivo, read-out: Bioavailabiility; outline: as §4
[22] = In vitro inhibitory concentration against monkey plasma renin at pH 7.4
[23] = Peak concentration was determined in systemic circulation after intraduodenal dose of 10 mg/kg in ferret, determined by renin inhibition assay; format: ADME, organism-based, Mustela putorius furo; parameters: dose 10 mg/kg, route intraduodenal; conditions: in vivo, read-out: Activity; outline: as §4
[24] = Integrated area under the plasma drug level-time curve was determined in systemic circulation after intraduodenal dose of 10 mg/kg in ferret, determined by renin inhibition assay; format: ADME, organism-based, Mustela putorius furo; parameters: dose 10 mg/kg, route intraduodenal; outline: as §4
[25] = Bioavailability in the portal circulation after 30 minutes was determined after intraduodenal dose of 10 mg/kg in rat by renin inhibition assay; format: ADME, organism-based; conditions: plasma (portal circulation), read-out: Plasma level; outline: as §1
Renin [26] = target: T1, Renin; assay: In vitro inhibitory concentration against human plasma renin at pH 7.4; format: cell-free
[27] = Integrated area under the plasma drug level-time curve was determined in systemic circulation after intraduodenal dose of 10 mg/kg in rat, determined by renin inhibition assay; format: ADME, organism-based; parameters: dose 10 mg/kg, route intraduodenal; outline: as §4
[28] = Bioavailability was determined after intraduodenal dose of 10 mg/kg in monkey (compared to 0.3 mg/kg intravenous dose), determined by renin inhibition assay; format: ADME, organism-based; conditions: simiiformes, in vivo, read-out: Bioavailabiility; outline: as §3
[29] = Bioavailability in the systemic circulation after 30 minutes was determined after intraduodenal dose of 10 mg/kg in rat by renin inhibition assay; format: ADME, organism-based; conditions: plasma (systemic circulation), read-out: Plasma level; outline: as §1
[30] = target: Renin (Canis lupus familiaris); assay: In vitro inhibitory concentration against dog plasma renin at pH 7.4
[31] = Peak concentration was determined in systemic circulation after intraduodenal dose of 10 mg/kg in monkey, determined by renin inhibition assay; format: ADME, organism-based; parameters: dose 10 mg/kg, route intraduodenal; conditions: simiiformes, in vivo, read-out: Activity; outline: as §3

concentration at 0.5 h [1]: 270 ng/mL | IC50 (Renin [2]): 8.1 nM | logD [3]: 2.83 | concentration at 10 min [4]: 580 ng/mL | concentration at 0.5 h [5]: 47 ng/mL | concentration at 10 min [6]: 93 ng/mL
Structure (SMILES): CC(C)C[C@H](O)[C@H](O)[C@H](CC1CCCCC1)NC(=O)[C@H](Cc1cscn1)NC(=O)[C@@H](CC(=O)N(C)CCCN(C)C)Cc1ccccc1

logD [7]: 3.61 | IC50 (Renin [2]): 4 nM | Cmax [8]: 72 ng/mL | Change [9]: 23% | AUC [10]: 530 ng·h/mL | AUC [11]: 110 ng·h/mL | Cmax [12]: 550 ng/mL | bioavailability [13]: 1.8%
Structure (SMILES): CC(C)C[C@H](O)[C@H](O)[C@H](CC1CCCCC1)NC(=O)[C@H](Cc1cscn1)NC(=O)[C@H](Cc1ccccc1)CS(=O)(=O)C1CCN(C)CC1

bioavailability [14]: 27% | IC50 (Renin [15]): > 10000 nM | logD [7]: 4.22 | AUC [16]: 260 ng·h/mL | concentration at 10 min [17]: 550 ng/mL | Cmax [18]: 980 ng/mL | Change [9]: 28% | AUC [10]: 3400 ng·h/mL | concentration at 10 min [19]: 220 ng/mL | Cmax [12]: 1200 ng/mL | solubility [20]: 13 µg/mL (≈ 18.4 µM) | bioavailability [21]: 68% | IC50 [22]: 0.76 nM | Cmax [23]: 510 ng/mL | AUC [24]: 1100 ng·h/mL | concentration at 0.5 h [25]: 560 ng/mL | IC50 (Renin [26]): 2.6 nM | AUC [27]: 1300 ng·h/mL | bioavailability [28]: 3.1% | concentration at 0.5 h [29]: 230 ng/mL | IC50 [30]: 33 nM | Cmax [31]: 70 ng/mL
Structure (SMILES): CC(C)C[C@H](O)[C@H](O)[C@H](CC1CCCCC1)NC(=O)[C@H](Cc1cscn1)NC(=O)[C@@H](CC(=O)N(C)CCc1ccccn1)Cc1ccccc1
